In the first assay the test system is cytoplasmic HBV-DNA replication in AML12HBV10 cells. Put plainly: Antiviral assay in AML12HBV10 cells. In kind it is cell-based, hepatitis B virus. As to conditions: AML12HBV10 cells; SAR statement of the text. A digest of the protocol: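 AML12-derived mouse hepatocyte line carrying a tetracycline-inducible, envelope-deficient HBV genome; seeded at 2 × 10^4 cells/well in tetracycline-free medium. Next day, mock or twofold serial dilution (10 to 0.08 µM) for 48 h. Cells lysed in Tris-HCl pH 7.5/EDTA/NaCl/1% NP-40. Half the lysate NaOH-denatured, neutralised, dot-blotted and hybridised with 32P-labelled HBV minus-strand riboprobe. Phosphorimager quantification; EC50 = concentration reducing HBV DNA by 50%.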
Take `COc1ccc(CN2CN(C(=O)Nc3ccc(F)c(Cl)c3)CCC2=O)c(OC)c1` [Compound 28, N-(3-chloro-4-fluorophenyl)-3-(2,4-dimethoxybenzyl)-4-oxotetrahydropyrimidine-1(2H)-carboxamide]: the “Anti-HBV potency compared with 27 (58031), in words” value is on record as “slightly weaker potency”.

For the compound `O=C1CCN(C(=O)Nc2ccc(F)c(Cl)c2)CN1Cc1ccncc1` [Compound 29, N-(3-chloro-4-fluorophenyl)-4-oxo-3-(pyridin-4-ylmethyl)tetrahydropyrimidine-1(2H)-carboxamide], the “Anti-HBV potency compared with 27 (58031), in words” value is listed as “less active”. Take `O=C1CCN(C(=O)Nc2ccc(F)c(Cl)c2)CN1Cc1ccccn1` [Compound 30, N-(3-chloro-4-fluorophenyl)-4-oxo-3-(pyridin-2-ylmethyl)tetrahydropyrimidine-1(2H)-carboxamide]: the “Anti-HBV potency compared with 27 (58031), in words” value is on record as “less active”. For `O=C1CCN(C(=O)Nc2ccc(F)c(Cl)c2)CN1CC1CCN(c2ccccc2)C1` (stereo not shown) [Compound 32, N-(3-chloro-4-fluorophenyl)-4-oxo-3-((1-phenylpyrrolidin-3-yl)methyl)tetrahydropyrimidine-1(2H)-carboxamide], the “Anti-HBV potency compared with 27 (58031), in words” value was “failed to improve the potencies”.

For the compound `O=C1CCN(C(=O)Nc2ccc(F)c(Cl)c2)CN1CC1CN(c2ccccc2)C(=O)O1` (stereo not shown) [Compound 33, N-(3-chloro-4-fluorophenyl)-4-oxo-3-((2-oxo-3-phenyloxazolidin-5-yl)methyl)tetrahydropyrimidine-1(2H)-carboxamide], the “Anti-HBV potency compared with 27 (58031), in words” value is “failed to improve the potencies”.

As to `O=C1CCN(C(=O)Nc2cccc(Cl)c2)CN1Cc1ccc(F)cc1F` [Compound 35, N-(3-chlorophenyl)-3-(2,4-difluorobenzyl)-4-oxotetrahydropyrimidine-1(2H)-carboxamide], the “Anti-HBV potency compared with 27 (58031), in words” value is listed as “comparable activities”. `O=C1CCN(C(=O)Nc2ccc(F)c(C(F)F)c2)CN1Cc1ccc(F)cc1F` [Compound 36, 3-(2,4-difluorobenzyl)-N-(3-(difluoromethyl)-4-fluorophenyl)-4-oxotetrahydropyrimidine-1(2H)-carboxamide]: the “Anti-HBV potency compared with 27 (58031), in words” value was “comparable activities”. As to `O=C1CCN(C(=O)Nc2cc(F)c(F)c(F)c2)CN1Cc1ccc(F)cc1F` [Compound 40, 3-(2,4-difluorobenzyl)-4-oxo-N-(3,4,5-trifluorophenyl)tetrahydropyrimidine-1(2H)-carboxamide], the “Anti-HBV potency compared with 27 (58031), in words” value is given as “reduced the activities”. `O=C1CCN(C(=O)Nc2cc(F)c(F)cc2Cl)CN1Cc1ccc(F)cc1F` [Compound 41, N-(2-chloro-4,5-difluorophenyl)-3-(2,4-difluorobenzyl)-4-oxotetrahydropyrimidine-1(2H)-carboxamide]: the “Anti-HBV potency compared with 27 (58031), in words” value is listed as “reduced the activities”. Regarding `O=C1CCN(C(=O)Nc2cc(Cl)c(F)c(Cl)c2)CN1Cc1ccc(F)cc1F` [Compound 42, N-(3,5-dichloro-4-fluorophenyl)-3-(2,4-difluorobenzyl)-4-oxotetrahydropyrimidine-1(2H)-carboxamide], the “Anti-HBV potency compared with 27 (58031), in words” value is “reduced the activities”. `O=C1CCN(C(=O)NCc2ccccc2F)CN1Cc1ccc(F)cc1F` [Compound 43, 3-(2,4-difluorobenzyl)-N-(2-fluorobenzyl)-4-oxotetrahydropyrimidine-1(2H)-carboxamide]: the “Anti-HBV potency compared with 27 (58031), in words” value was “not tolerated”. Regarding `CC1CC(=O)N(Cc2ccc(F)cc2F)CN1C(=O)Nc1ccc(F)c(Cl)c1` (stereo not shown) [Compound 44, N-(3-chloro-4-fluorophenyl)-3-(2,4-difluorobenzyl)-6-methyl-4-oxotetrahydropyrimidine-1(2H)-carboxamide], the “Anti-HBV potency compared with 27 (58031), in words” value is “reduced activity”.

On to `O=C1CC(Cc2cc(F)c(F)cc2F)N(C(=O)Nc2ccc(F)c(Cl)c2)CN1Cc1ccc(F)cc1F` (stereo not shown) [Compound 45, N-(3-chloro-4-fluorophenyl)-3-(2,4-difluorobenzyl)-4-oxo-6-(2,4,5-trifluorobenzyl)tetrahydropyrimidine-1(2H)-carboxamide], for which the “Anti-HBV potency compared with 27 (58031), in words” value is recorded as “deteriorated the potency”. With `O=C1CC(CN2CCC(F)(F)CC2)N(C(=O)Nc2ccc(F)c(Cl)c2)CN1Cc1ccc(F)cc1F` (stereo not shown) [Compound 46, N-(3-chloro-4-fluorophenyl)-3-(2,4-difluorobenzyl)-6-((4,4-difluoropiperidin-1-yl)methyl)-4-oxotetrahydropyrimidine-1(2H)-carboxamide], the “Anti-HBV potency compared with 27 (58031), in words” value is reported as “deteriorated the potency”. Turning to `O=C1CC(CN2CCC(F)(F)C2)N(C(=O)Nc2ccc(F)c(Cl)c2)CN1Cc1ccc(F)cc1F` (stereo not shown) [Compound 47, N-(3-chloro-4-fluorophenyl)-3-(2,4-difluorobenzyl)-6-((3,3-difluoropyrrolidin-1-yl)methyl)-4-oxotetrahydropyrimidine-1(2H)-carboxamide], the “Anti-HBV potency compared with 27 (58031), in words” value is listed as “deteriorated the potency”. Regarding `CC1(C)CN(C(=O)Nc2ccc(F)c(Cl)c2)CN(Cc2ccc(F)cc2F)C1=O` [Compound 48, N-(3-chloro-4-fluorophenyl)-3-(2,4-difluorobenzyl)-5,5-dimethyl-4-oxotetrahydropyrimidine-1(2H)-carboxamide], the “Anti-HBV potency compared with 27 (58031), in words” value is given as “diminished the activities only by two to threefold”. For the compound `O=C1C2CCCC2N(C(=O)Nc2ccc(F)c(Cl)c2)CN1Cc1ccc(F)cc1F` (stereo not shown) [Compound 49, N-(3-chloro-4-fluorophenyl)-3-(2,4-difluorobenzyl)-4-oxooctahydro-1H-cyclopenta[d]pyrimidine-1-carboxamide], the “Anti-HBV potency compared with 27 (58031), in words” value is on record as “diminished the activities only by two to threefold”.

As to `O=C(Nc1ccc(F)c(Cl)c1)N1CC(c2ccccc2)C(=O)N(Cc2ccc(F)cc2F)C1` (stereo not shown) [Compound 50, N-(3-chloro-4-fluorophenyl)-3-(2,4-difluorobenzyl)-4-oxo-5-phenyltetrahydropyrimidine-1(2H)-carboxamide], the “Anti-HBV potency compared with 27 (58031), in words” value is reported as “comparable or slightly better potencies”.

As to `O=C(Nc1ccc(F)c(Cl)c1)N1CC(Cc2ccccc2)C(=O)N(Cc2ccc(F)cc2F)C1` (stereo not shown) [Compound 51, 5-benzyl-N-(3-chloro-4-fluorophenyl)-3-(2,4-difluorobenzyl)-4-oxotetrahydropyrimidine-1(2H)-carboxamide], the “Anti-HBV potency compared with 27 (58031), in words” value is reported as “diminished the activities only by two to threefold”. The same measure, in the same setting: in the case of `O=C(Nc1ccc(F)c(Cl)c1)N1CC(n2cc(C3CC3)nn2)C(=O)N(Cc2ccc(F)cc2F)C1` (stereo not shown) [Compound 52, N-(3-chloro-4-fluorophenyl)-5-(4-cyclopropyl-1H-1,2,3-triazol-1-yl)-3-(2,4-difluorobenzyl)-4-oxotetrahydropyrimidine-1(2H)-carboxamide] it was “comparable or slightly better potencies”.

The same assay, now with this note: Hepatitis B virus, AML12HBV10, 48 h, read-out: EC50 (50% inhibitory concentration of cytoplasmic HBV-DNA replication).
As to `O=C1CCN(C(=O)Nc2ccc(F)c(Cl)c2)CN1Cc1ccc(F)cc1` [Compound 21, N-(3-chloro-4-fluorophenyl)-3-(4-fluorobenzyl)-4-oxotetrahydropyrimidine-1(2H)-carboxamide], the EC50 was 2.02 µM. As for `O=C1CCN(C(=O)Nc2ccc(F)c(Cl)c2)CN1CCc1ccc(F)cc1` [Compound 22, N-(3-chloro-4-fluorophenyl)-3-(4-fluorophenethyl)-4-oxotetrahydropyrimidine-1(2H)-carboxamide], the EC50 is 5.08 µM.

Values taken from article PMC7797712 (Medicinal Chemistry Research, 2021).
